{"source": "paper PMC5600458", "about": "(Biochemistry and Biophysics Reports, 2016)", "key": {"trypsin [1]": {"molecular_target": "T1, trypsin (Bos taurus, UniProt P00760)", "T1 sequence (P00760 24-246)": "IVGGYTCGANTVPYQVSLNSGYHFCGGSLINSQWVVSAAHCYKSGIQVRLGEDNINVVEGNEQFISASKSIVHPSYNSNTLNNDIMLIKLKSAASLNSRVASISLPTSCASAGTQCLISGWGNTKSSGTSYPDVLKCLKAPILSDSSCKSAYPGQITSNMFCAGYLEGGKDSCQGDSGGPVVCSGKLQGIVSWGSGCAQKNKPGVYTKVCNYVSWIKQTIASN", "format": "biochemical", "details": "pH 7.2", "how_it_was_run": "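Trypsin (78% active by p-nitrophenyl p-guanidobenzoate titration) hydrolysing α-N-benzoyl-L-arginine-p-nitroanilide at 25 °C, [S0] ≪ KM, in 0.1 M buffers (potassium phosphate at pH 7.2; sodium acetate at pH 5.0). At pH 7.2: 88.0 μM substrate, 0.17 μM trypsin, 3.3% DMSO. Inhibitor was added last. Initial rates were taken within 0.5–1 min and fitted to d[P]/dt = vo·Ki/([I]+Ki), ≥3 determinations. Effective molarity = KHK(obs)/KH1.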"}, "[2]": {"assay": "Hydration constants by quantitative 13C NMR", "format": "physicochemical", "details": "pH 3.0, 13C NMR"}, "[3]": {"assay": "13C NMR of stability / Schiff base formation by the free glyoxal inhibitor", "format": "physicochemical"}, "trypsin [4]": {"molecular_target": "T1, trypsin", "assay": "13C NMR of trypsin catalysed breakdown of bound glyoxal inhibitor", "format": "biochemical", "details": "pH 7.2, in the presence of trypsin"}}}
{"smiles": "NC(N)=NCCC[C@H](NC(=O)OCc1ccccc1)C(=O)O", "note": "[Z-Arg-COOH]", "values": [{"measurement": "Tighter binding than Z-Lys-COOH", "setting": "trypsin [1]", "value": "~ 2 fold"}]}
{"smiles": "NCCCC[C@H](NC(=O)OCc1ccccc1)C(=O)[13CH]=O", "note": "[Z-Lys-CO^13CHO]", "values": [{"measurement": "KH1obs, glyoxal aldehyde carbon", "setting": "[2]", "value": "97±7"}, {"measurement": "Stability of NMR signals", "setting": "[3]; pH 3.0, 64 h at 25 °C", "value": "no change in the intensity of the NMR signals"}, {"measurement": "t1/2 of decrease of inhibitor signals on storage", "setting": "[3]; pH 3, storage ~1 year", "value": "1850 ± 228", "unit": "h"}, {"measurement": "Half life of Schiff base formation", "setting": "[3]; pH 7.2, 25 °C", "value": 11.2, "unit": "h"}, {"measurement": "1st order rate constant of Schiff base formation", "setting": "[3]; pH 7.2, 25 °C, 20 mM potassium phosphate buffer", "value": "0.062 ± 0.016", "unit": "h⁻¹"}, {"measurement": "Half life of Schiff base formation", "setting": "[3]; pH 10.4", "value": 0.15, "unit": "h"}, {"measurement": "1st order rate constant of Schiff base formation", "setting": "[3]; pH 10.4, 20 mM sodium bicarbonate buffer", "value": "4.7 ± 0.7", "unit": "h⁻¹"}, {"measurement": "t1/2 of conversion of trypsin-bound inhibitor to α-hydroxycarboxylic acid", "setting": "trypsin [4]", "value": 2.9, "unit": "h"}]}
{"smiles": "NCCCC[C@H](NC(=O)OCc1ccccc1)[13C](=O)C=O", "note": "[Z-Lys-^13COCHO]", "values": [{"measurement": "Half life of Schiff base formation allowing for pH 7.0 instead of 7.2", "setting": "[3]; corrected to pH 7.2", "value": 14.5, "unit": "h"}, {"measurement": "Half life of Schiff base formation", "setting": "[3]; pH 7.0", "value": 23.0, "unit": "h"}, {"measurement": "1st order rate constant of Schiff base formation", "setting": "[3]; pH 7.0, 25 °C, 20 mM potassium phosphate buffer", "value": "0.030±0.004", "unit": "h^−^1"}]}
